As usually defined, the IC50 is the concentration that gives 50% inhibition.

The subject of data set [1] is Plasmodium falciparum. As to the kind of experiment: Inhibition of Plasmodium falciparum falcipain.
The nature of data set [2]: Toxicity in human RBC assessed as hemolysis at 100 uM after 48 hrs. It counts as cell-based, Erythrocyte. Particulars: red blood cells (RBC), read-out: Activity. The procedure, abridged:
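Fresh human red blood cells at 1% haematocrit in culture medium, incubated 48 h with compound at 100 μM, absorbance read at 412 nm. % haemolysis calculated against 0.5% Triton X100 as the 100% control. At least triplicate, mean ± s.d.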

The subject of data set [3] is Plasmodium falciparum. The data set is described as follows: Inhibition of Plasmodium falciparum cysteine protease.
Data set [4] relates to Plasmodium falciparum. The data set is described as follows: Antimicrobial activity against chloroquine-sensitive Plasmodium falciparum 3D7 assessed as inhibition of [3H] hypoxanthine incorporation after 24 hrs by scintillation counting. The format is functional, organism-based. Put shortly:
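Synchronized ring-stage 3D7 culture at 0.5% parasitemia and 1% haematocrit in supplemented RPMI-1640, exposed to serially diluted DMSO stocks for 24 h. [3H]-hypoxanthine added at 0.5 µCi/well for a further 24 h, then DNA harvested onto filter mats and counted by β-scintillation. IC50 from log sigmoid dose-response curves. At least triplicate; chloroquine and quinine as references.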

The test system of data set [5] is MCF7. As to the kind of experiment: Cytotoxicity against human MCF7 cells after 48 hrs by MTT assay. The format is cell-based. Particulars: MCF7, 48 h. Put shortly: (§1)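 MCF-7 cells grown in DMEM with 10% FCS and penicillin/streptomycin, seeded at 1.2×10^4 cells/well and grown 48 h before treatment. Stocks prepared in 20% (v/v) DMSO and diluted in medium. After 48 h at 37 °C, MTT (5 mg/mL) added for 4 h, formazan dissolved in DMSO, A570 read with 655 nm reference. Viability relative to untreated cells; triplicate.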
(In general: Tetrazolium assays rely on reduction of a dye to a coloured formazan, in cell work by metabolically active cells.)

Data set [6] has as its system Entamoeba histolytica. As to the kind of experiment: […] activity against Entamoeba histolytica HM-1:IMSS trophozoites after 72 hrs by microdilution method. It counts as functional, organism-based. The procedure, abridged: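 E. histolytica trophozoites in TYIS-33 medium; DMSO stocks (1 mg/mL) twofold serially diluted, 1.7×10^4 amoebae/well, nitrogen-gassed, 37 °C for 72 h. Methanol-fixed, eosin-stained, dye released in 0.1 N NaOH, OD 490 nm. Triplicate per concentration, repeated thrice. % inhibition vs log concentration, IC50 from linear regression; metronidazole as reference.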
(In general: Broth dilution looks for growth in wells or tubes with falling amounts of substance.)

A short description of data set [7]: Inhibition of beta-haematin formation after 24 hrs by microtiter plate assay. It counts as functional. The procedure, abridged: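 Compound mixed with haemin (1 mg/mL in DMSO), water and 0.5 M acetate buffer at pH 4.7, then incubated 24 h. Unreacted haemin removed by three DMSO washes with centrifugation at 1500 g. β-haematin dissolved in 2 M NaOH, diluted twofold, absorbance read at 405 nm. IC50 taken from the data. Chloroquine and quinine as positive controls; at least triplicate.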

Data set [8] in a line: Inhibition of beta-haematin formation at 100 uM after 24 hrs by microtiter plate assay. It counts as functional.
For data set [9], the system named is Radical scavenging activity. The data set is described as follows: Antioxidant activity assessed as DPPH radical scavenging activity at 80 uM after 30 mins. It counts as functional. The procedure, abridged:
(§2)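 Compounds added to DPPH• in methanol, kept in the dark at room temperature for 30 min, absorbance read at 540 nm. Scavenging given as % decrease in absorbance relative to a drug-free DPPH• control, with a MeOH/DMSO background control. Ascorbic acid as comparator; triplicate.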

Data set [10] deals with Radical scavenging activity. As to the kind of experiment: Antioxidant activity assessed as DPPH radical scavenging activity after 30 mins. The format is functional. Put shortly:
as §2
A general note: Loss of DPPH colour is used to gauge radical scavenging.

Data set [11] deals with Plasmodium falciparum. The data set is described as follows: Antimicrobial activity against chloroquine-resistant Plasmodium falciparum FCB1. It counts as functional, organism-based. Particulars: FcB1/Columbia.
Data set [12] deals with Plasmodium falciparum. As to the kind of experiment: Antimicrobial activity against chloroquine-sensitive Plasmodium falciparum 3D7 assessed as inhibition of [3H] hypoxanthine incorporation at 100 uM after 24 hrs by scintillation counting. The format is functional.
The nature of data set [13]: Cytotoxicity against human MCF7 cells assessed as cell growth inhibition at 100 uM after 48 hrs by MTT assay. It counts as cell-based. Particulars: read-out: GI. Put shortly: as §1
Data set [14] relates to Entamoeba histolytica. The data set is described as follows: Ratio of metronidazole IC50 to compound IC50 for Entamoeba histolytica HM-1:IMSS trophozoites. It counts as functional.
The subject of data set [15] is MCF7. The data set is described as follows: Cytotoxicity against human MCF7 cells assessed as cell growth inhibition after 48 hrs by MTT assay. The format is cell-based. Particulars: mcf7, 48 h. Put shortly: as §1
Data set [16] can be described thus: Cytotoxicity against human MCF7 cells assessed as cell growth inhibition at 50 uM after 48 hrs by MTT assay. It counts as cell-based. The conditions noted are these: read-out: GI. Put shortly: as §1

Active and inactive are the calls of the source. No cut-off for these calls is given here.

For the compound `Cc1ccc2nc(Cl)c(/C=C/C(=O)c3cccc(Br)c3)cc2c1`, the inhibition entry in [1] and in data set [3] was “inactive” in each case. Moreover, the hemolysis at 48 h, 100 µM in data set [2] worked out at 1.68%. The half-inhibitory concentration (IC50) is 50.1 µM in [4], more than 100 µM in data set [5], 1.03 µM in data set [6] and more than 100 µM in data set [7]. Also, in data set [8], the inhibition came to 14.9%.
As for `O=C(/C=C/c1cc2ccccc2nc1Cl)c1ccc(Br)cc1`, the inhibition result in data set [1] and in data set [3] was “inactive” each time. The hemolysis at 48 h, 100 µM in data set [2] stood at 2.2%. The IC50 in data set [4] was 44.6 µM; in data set [6], 3.38 µM; in data set [7], more than 100 µM. The inhibition in [8] is 13.6%.
Consider `C=C[C@H]1C[N@@]2CC[C@H]1C[C@H]2[C@H](O)c1ccnc2ccc(OC)cc12` [QUININE], for which the hemolysis at 48 h, 100 µM in [2] is 1.22%.
As to `CCN(CC)CCCC(C)Nc1ccnc2cc(Cl)ccc12` (configuration not stated) [CHLOROQUINE], the hemolysis at 48 h, 100 µM in [2] turned out to be 0.72%. The Activity in data set [9] is 4.06%. The compound also gave a 50% inhibitory concentration (IC50) in data set [7] of 25 µM.
As for `O=C(/C=C/c1cc2ccccc2nc1Cl)c1ccccn1`, the inhibition result in [1] and in data set [3] was “inactive” each time. Besides, in data set [2], the hemolysis at 48 h, 100 µM turned out to be 1.1%. The IC50 was 32 µM in data set [4], 5.3 µM in data set [6] and more than 100 µM in data set [7]. In data set [8], this compound returned an inhibition of 12.3%.
Turning to `O=C1O[C@H]([C@@H](O)CO)C(O)=C1O` [ASCORBIC ACID], the IC50 in data set [10] came out at 20.1 µM.
For `Cc1ccc2cc(/C=C/C(=O)c3ccc(Cl)cc3)c(Cl)nc2c1`, the inhibition entry in data set [1] and in [3] was “inactive” in each case. Moreover, the 50% inhibitory concentration (IC50) was more than 200 µM in data set [11] and 6.91 µM in data set [6].
In the case of `C/C(=C\c1cc2cc(C)ccc2nc1Cl)C(=O)c1cccc(Cl)c1`, the inhibition entry in [1] and in data set [3] was “inactive” in each case. In [2], the hemolysis at 48 h, 100 µM is 1.24%. For the same compound, the IC50 in data set [4] is more than 100 µM; in [5], more than 100 µM; in [6], 0.06 µM; in data set [7], more than 100 µM. Moreover, the inhibition at 100 µM in data set [12] turned out to be 8.74%. Moreover, in data set [8], the inhibition is 14.4%.
As to `C/C(=C\c1cc2ccccc2nc1Cl)C(=O)c1cccc(Br)c1`, the inhibition result in data set [1] and in data set [3] was “inactive” each time. The hemolysis at 48 h, 100 µM in [2] is 2.17%. For the same compound, the half-maximal inhibitory concentration (IC50) was more than 100 µM in data set [4], 3.65 µM in data set [6] and more than 100 µM in data set [7]. Moreover, the Activity in data set [9] came out at 1.43%. Moreover, the inhibition at 100 µM in data set [12] amounted to 34.3%. This compound also displayed an inhibition in data set [8] of 9.35%.
For `Cc1ccc2cc(/C=C/C(=O)c3ccccn3)c(Cl)nc2c1`, the inhibition at 48 h, 100 µM in data set [13] is 66%. Further, the inhibition result in data set [1] and in [3] was “inactive” throughout. For the same compound, the hemolysis at 48 h, 100 µM in [2] was 0.47%. The Ratio IC50 in data set [14] is 29.2. Moreover, the half-maximal inhibitory concentration (IC50) in data set [4] is 31.3 µM; in data set [5], 75.7 µM; in [6] it was 0.05 µM; in [7] it was more than 100 µM. Further, the Activity entry in data set [15] is “Dose-dependent effect”. Also, the inhibition at 48 h, 50 µM in data set [16] was 36%. The inhibition in [8] was determined as 15%.
Take `C/C(=C\c1cc2cc(C)ccc2nc1Cl)C(=O)c1cccc(Br)c1`: the inhibition result in data set [1] and in data set [3] was “inactive” each time. Further, in [2], the hemolysis at 48 h, 100 µM was 1.53%. The IC50 in [4] is more than 100 µM; in data set [6] it was 2.79 µM; in data set [7] it was more than 100 µM. Also, in data set [12], the inhibition at 100 µM is 51.1%. In addition, the inhibition in data set [8] turned out to be 13.3%.
Take `Cc1ccc2nc(Cl)c(/C=C/C(=O)c3ccc(Br)cc3)cc2c1`: the inhibition result in [1] and in [3] was “inactive” throughout. The hemolysis at 48 h, 100 µM in [2] came to 1.4%. Further, the IC50 in data set [4] was 74.8 µM; in data set [6], 4.09 µM; in data set [7], more than 100 µM. Also, the inhibition in [8] amounted to 55.4%.
Regarding `C=C[C@H]1CN2CC[C@H]1C[C@H]2[C@H](O)c1ccnc2ccc(OC)cc12` [QUININE], the figures for the 50% inhibitory concentration (IC50) in [4] and in [7] were 0.14 µM and 65.8 µM, respectively. In addition, in [9], the Activity turned out to be 2.65%.
As for `Cc1ccc2nc(Cl)c(/C=C/C(=O)c3ccccn3)cc2c1`, the inhibition entry in data set [1] and in data set [3] was “inactive” each time. Also, in [2], the hemolysis at 48 h, 100 µM was found to be 1.55%. Besides, the IC50 in [4] is 31.5 µM; in [6], 1.45 µM; in data set [7] it was more than 100 µM. Also, the inhibition in [8] turned out to be 11.5%.
For `O=C(/C=C/c1cc2ccccc2nc1Cl)c1cccc(Br)c1`, the inhibition entry in data set [1] and in data set [3] was “inactive” throughout. Further, in [2], the hemolysis at 48 h, 100 µM was 1.38%. Besides, the 50% inhibitory concentration (IC50) in data set [4] was more than 100 µM; in data set [6] it was 3.45 µM; in [7] it was more than 100 µM. In addition, in [12], the inhibition at 100 µM turned out to be 61.2%. For the same compound, in data set [8], the inhibition turned out to be 16%.
Regarding `O=C(/C=C/c1cc2ccccc2nc1Cl)c1ccc(Cl)cc1`, the inhibition result in data set [1] and in data set [3] was “inactive” each time. Further, the hemolysis at 48 h, 100 µM in data set [2] came out at 1.74%. The Ratio IC50 in data set [14] is 29.2. Besides, the IC50 in data set [4] is 39.2 µM; in data set [11] it was more than 200 µM; in [5], more than 100 µM; in [6] it was 0.05 µM; in [7] it was more than 100 µM. Besides, the Activity in data set [9] was 3.69%. Further, in [8], the inhibition turned out to be 19.5%.
Consider `C/C(=C\c1cc2ccc(C)cc2nc1Cl)C(=O)c1cccc(Cl)c1`, for which the inhibition result in data set [1] and in data set [3] was “inactive” in each case. Also, the hemolysis at 48 h, 100 µM in data set [2] turned out to be 1.44%. The IC50 was 50.4 µM in [4], 7.03 µM in data set [6] and more than 100 µM in data set [7]. The Activity in data set [9] worked out at 0.78%. In data set [8], this compound displayed an inhibition of 5.64%.
`C/C(=C\c1cc2ccc(C)cc2nc1Cl)C(=O)c1cccc(Br)c1`: the inhibition entry in data set [1] and in data set [3] was “inactive” in each case. Besides, the hemolysis at 48 h, 100 µM in data set [2] amounted to 1.04%. Also, the “Ratio IC50” value in data set [14] was 16. Further, the half-inhibitory concentration (IC50) is 47.1 µM in data set [4], more than 100 µM in data set [5], 0.09 µM in data set [6] and more than 100 µM in [7]. In data set [9], the Activity is 2.27%. Besides, in data set [8], the inhibition stood at 10.5%.
Take `Cc1ccc2cc(/C=C/C(=O)c3cccc(Br)c3)c(Cl)nc2c1`: the inhibition entry in data set [1] and in data set [3] was “inactive” each time. Moreover, the hemolysis at 48 h, 100 µM in [2] was 1.09%. Moreover, the IC50 in data set [4] was 59.7 µM; in data set [6], 7.53 µM; in [7], more than 100 µM. The inhibition in data set [8] was 27.5%.
In the case of `Cc1ncc([N+](=O)[O-])n1CCO` [METRONIDAZOLE], the IC50 in [5] was more than 100 µM; in data set [6] it was 1.46 µM.

These data come from ChEMBL document CHEMBL1781903, “Antiprotozoal activity of chloroquinoline based chalcones” (Eur J Med Chem, 2011).
